Consider twelve compounds from PMC9053741 (RSC Advances, 2020).

By IC50 is commonly meant the concentration that inhibits the measured activity by half.

Where two headings read alike, the source gives them in different places.

Test [1] concerns HepG-2. Briefly: Cytotoxicity assay. Particulars: for IC50: read-out: IC50 HepG-2; for SI (selectivity indices): LO2 vs HepG-2, 48 h. The class given is cell-based, Human.
In test [2] the test system is LO2. Briefly: Cytotoxicity assay. Format: cell-based. Particulars: read-out: IC50 LO2.
For test [3], the system named is HepG-2 cells. Put plainly: Intracellular ROS measurements. Format: cell-based, Human. Particulars: HepG-2, 5 μM, 24 h. An outline of the steps:
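Using a kit protocol, HepG-2 were incubated with 5 μM test compound in serum-free medium for 24 h at 37 °C. 2 μM H2DCF-DA was then added and cells washed with serum-free medium. Fluorescence measured by flow cytometry and expressed relative to untreated control.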

Test [4] has as its system HepG-2 cells. Put plainly: Cell cycle distribution analysis. The class given is cell-based, Human. The conditions noted are these: HepG-2, 5 μM, 24 h. An outline of the steps:
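HepG-2 seeded at 1 × 10^5 cells per mL, settled 12 h at 37 °C in 5% CO2. Exposed to 5 μM test compound for 24 h, washed with cold PBS (pH 7.4) and fixed in 75% EtOH for 12 h at −20 °C. Treated with RNase (2.5 mg mL−1), stained with propidium iodide for 0.5 h, then run on a flow cytometer, 10000 events per sample.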

The subject of test [5] is cyclin E. Briefly: Western blot, cyclin E expression. Format: cell-based, Human. Particulars: HepG-2, 5 μM, 24 h. Summed up:
(§1)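 HepG-2 seeded at 1 × 10^5 cells per mL, grown 24 h, then given 5 μM test compound for 24 h. Cells washed in ice-cold PBS, lysed, and spun at 10000g for 15 min at 4 °C. Protein measured by […], separated by SDS-PAGE and transferred to PVDF on ice for 3 h. Blocked in 5% skim milk/TBST for 1 h at 25 °C, primary antibody overnight at 4 °C, secondary 1 h at 25 °C. ECL detection, normalized to β-actin and expressed relative to control. Student's t test.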
For orientation: Immunoblotting shows a protein as a band on a membrane.

Test [6] has as its system transferrin receptor-1 (TfR1). Briefly: Western blot, TfR1 expression. Particulars: HepG-2, 5 μM, 24 h. Format: cell-based, Human. An outline of the steps: as §1
Test [7] relates to cyclin A. Put plainly: Western blot, cyclin A expression. The class given is cell-based, Human. Particulars: HepG-2, 5 μM, 24 h. An outline of the steps:
as §1

For test [8], the system named is ferritin. Briefly: Western blot, ferritin expression. The class given is cell-based, Human. Particulars: HepG-2, 5 μM, 24 h. An outline of the steps: as §1
For test [9], the system named is HepG-2 cells. Put plainly: Cell apoptosis assay. Format: cell-based, Human. Particulars: HepG-2, 5 μM, 24 h. An outline of the steps: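 HepG-2 (1 × 10^6 cells per mL) exposed to 5 μM test compound for 24 h at 37 °C in 5% CO2. Resuspended in binding buffer (140 mM NaCl, 2.5 mM CaCl2, 10 mM Hepes/NaOH, pH 7.4) and stained with Annexin V and PI for 20 min at room temperature using a kit protocol. Early and late apoptotic fractions measured by flow cytometry.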

Test [10] relates to Cdk 2. Put plainly: Western blot, Cdk 2 expression. Particulars: HepG-2, 5 μM, 24 h. Format: cell-based, Human. An outline of the steps:
as §1

`NC(=S)NN=C(c1ccccc1)c1ccccn1` [L1, 2-(Phenyl(pyridin-2-yl)methylene)hydrazinecarbothioamide]: the IC50 came to 11.3 ± 0.21 µM in test [1] (Homo sapiens, HepG2, 48 h) and 43.6 ± 2.84 µM in test [2] (Homo sapiens, L02, 48 h). Further, the “SI (selectivity indices)” value in test [1] was 3.84.

Take `CN(C(=S)NN=C(c1ccccc1)c1ccccn1)C1CCCCC1` [L6, N-Cyclohexyl-N-methyl-2-(phenyl(pyridin-2-yl)methylene)hydrazinecarbothioamide]: the IC50 in [1] (Homo sapiens, HepG2, 48 h) was determined as 0.32 ± 0.02 µM. In test [1], the “SI (selectivity indices)” value turned out to be 36.06. For the same compound, the “percentage of intracellular ROS level relative to the control” value in test [3] was 17.12%. In [4], the “G1 phase cell proportion” value is reported as “increase” and the “percentage of G2 phase cells compared to the vehicle-treated control” value is recorded as “reduced”. Besides, in test [5], the “cyclin E expression level” value is recorded as “significant (p < 0.05) decreased”. Also, the “expression of TfR1 compared to the vehicle-treated control” value in [6] is listed as “about 1.43 fold”. The “cyclin A expression level” value in [7] is “significant (p < 0.05) decreased”. Also, the “expression of ferritin relative to the control group” value in [8] came out at 0.72 fold. Also, the “percentage of early apoptosis and late apoptosis relative to the control” value in [9] came to 24.87%. Besides, in test [10], the “Cdk 2 expression level” value is listed as “significant (p < 0.05) decreased”. Besides, in [2] (Homo sapiens, L02, 48 h), the IC50 came out at 11.5 ± 0.54 µM.

As for `NC1=N[N+]2=C(c3ccccc3)c3cccc[n+]3[Ga-2]2([Cl])([Cl])[S]1` [C1, Dichlorido[2-(phenyl(pyridin-2-yl)methylene)hydrazinecarbothioamide-N,N′,S]gallium(III)], the IC50 in test [1] (HepG-2 cells, 48 h, MTT) came out at 5.75 ± 0.54 µM; in test [2] (LO2 normal cells, 48 h, MTT), 33.8 ± 2.13 µM.

`N.N.[Cl][Pt][Cl]` [Cisplatin, reference compound]: the IC50 in test [1] (HepG-2 cells, 48 h, MTT) came out at 22.4 ± 2.21 µM; in test [2] (LO2 normal cells, 48 h, MTT) it was 21.3 ± 2.35 µM.

In the case of `CN(C)C(=S)NN=C(c1ccccc1)c1ccccn1` [L5, N,N-dimethyl-2-(phenyl(pyridin-2-yl)methylene)hydrazinecarbothioamide], the IC50 in test [1] (Homo sapiens, HepG2, 48 h) worked out at 0.57 ± 0.04 µM; in test [2] (Homo sapiens, L02, 48 h) it was 23.9 ± 2 µM. Besides, the “SI (selectivity indices)” value in test [1] came out at 41.84.

For `[Cl][Ga-2]12([Cl])[S]C(NC3CCCCC3)=N[N+]1=C(c1ccccc1)c1cccc[n+]12` [C4, Dichlorido[N-cyclohexyl-2-(phenyl(pyridin-2-yl)methylene)hydrazinecarbothioamide-N,N,S]-gallium(III)], the IC50 in test [1] (HepG-2 cells, 48 h, MTT) was 0.97 ± 0.02 µM; in test [2] (LO2 normal cells, 48 h, MTT), 20.4 ± 1.13 µM.

In the case of `S=C(NN=C(c1ccccc1)c1ccccn1)NC1CCCCC1` [L4, N-Cyclohexyl-2-(phenyl(pyridin-2-yl)methylene)hydrazinecarbothioamide], the IC50 in [1] (Homo sapiens, HepG2, 48 h) amounted to 1.32 ± 0.09 µM; in test [2] (Homo sapiens, L02, 48 h), 30.3 ± 2.16 µM. In addition, the “SI (selectivity indices)” value in [1] worked out at 22.97.

Take `CNC(=S)NN=C(c1ccccc1)c1ccccn1` [L2, N-Methyl-2-(phenyl(pyridin-2-yl)methylene)hydrazinecarbothioamide]: the IC50 in [1] (Homo sapiens, HepG2, 48 h) turned out to be 4.56 ± 0.11 µM; in test [2] (Homo sapiens, L02, 48 h), 35.8 ± 2.19 µM. In addition, the “SI (selectivity indices)” value in [1] is 7.84.

On to `CCNC1=N[N+]2=C(c3ccccc3)c3cccc[n+]3[Ga-2]2([Cl])([Cl])[S]1` [C3, Dichlorido[N-ethyl-2-(phenyl(pyridin-2-yl)methylene)hydrazinecarbothioamide-N,N,S]-gallium(III)], for which the IC50 in test [1] (HepG-2 cells, 48 h, MTT) was determined as 1.23 ± 0.09 µM; in [2] (LO2 normal cells, 48 h, MTT), 26.6 ± 3.86 µM.

Turning to `[Cl][Ga]([Cl])[Cl]` [GaCl3, reference compound], the anticancer activity result in test [1] (50 μM) was “not observed”. For the same compound, the IC50 in test [1] (HepG-2 cells, 48 h, MTT) was over 50 µM; in test [2] (LO2 normal cells, 48 h, MTT), over 50 µM.

Take `CCNC(=S)NN=C(c1ccccc1)c1ccccn1` [L3, N-Ethyl-2-(phenyl(pyridin-2-yl)methylene)hydrazinecarbothioamide]: the IC50 is 2.43 ± 0.1 µM in [1] (Homo sapiens, HepG2, 48 h) and 33 ± 3.64 µM in [2] (Homo sapiens, L02, 48 h). Also, the “SI (selectivity indices)” value in [1] was determined as 13.57.

On to `CNC1=N[N+]2=C(c3ccccc3)c3cccc[n+]3[Ga-2]2([Cl])([Cl])[S]1` [C2, Dichlorido[N-methyl-2-(phenyl(pyridin-2-yl)methylene)hydrazinecarbothioamide-N,N,S]-gallium(III)], for which the IC50 in test [1] (HepG-2 cells, 48 h, MTT) came out at 2.76 ± 0.39 µM; in test [2] (LO2 normal cells, 48 h, MTT), 25.8 ± 2.93 µM.
